Values belong to the molecule of their own block, whether it stands above or below them.
How the values were obtained:
[1] = target: T1, Alpha-1D adrenergic receptor (Rattus norvegicus) (UniProt P23944); assay: Inhibition of (-)-noradrenaline-induced contraction of rat thoracic aorta (Alpha-1D adrenergic receptor); assay type: functional, tissue-based
T1 sequence (whole entry): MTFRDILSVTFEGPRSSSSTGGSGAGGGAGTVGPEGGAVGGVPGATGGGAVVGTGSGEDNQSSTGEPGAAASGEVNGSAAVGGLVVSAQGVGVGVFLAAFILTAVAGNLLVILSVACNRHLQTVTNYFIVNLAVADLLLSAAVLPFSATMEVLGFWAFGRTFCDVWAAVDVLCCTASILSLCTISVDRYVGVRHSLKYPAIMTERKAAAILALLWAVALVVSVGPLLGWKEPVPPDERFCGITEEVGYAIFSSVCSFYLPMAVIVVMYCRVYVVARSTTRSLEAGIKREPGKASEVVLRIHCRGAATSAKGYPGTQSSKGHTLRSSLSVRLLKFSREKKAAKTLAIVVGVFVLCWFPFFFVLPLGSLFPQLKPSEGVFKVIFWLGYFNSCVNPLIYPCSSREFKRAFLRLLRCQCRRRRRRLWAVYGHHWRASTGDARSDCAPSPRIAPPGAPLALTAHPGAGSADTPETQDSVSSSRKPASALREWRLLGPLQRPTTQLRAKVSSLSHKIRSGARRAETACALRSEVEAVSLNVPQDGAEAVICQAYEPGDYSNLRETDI
Method in brief: (§1)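 Endothelium-denuded rat thoracic aorta strips (denudation confirmed by no 100 µM acetylcholine relaxation after 1 µM noradrenaline) in Tyrode, 1 g tension, ≥2 h equilibration. Cumulative (-)-noradrenaline curves at 1 h intervals; third as control, antagonist 30 min before fourth.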

[2] = target: Alpha adrenergic receptor 1A and 1D (Rattus norvegicus) (UniProt P23944+P43140); assay: Selectivity given as ratio of pKb value against Alpha-1D receptor to pKb value against alpha1A receptor in rat; assay type: functional
[3] = target: T2, Alpha-1A adrenergic receptor (Rattus norvegicus) (UniProt P43140); assay: Inhibition of (-)-noradrenaline-induced contraction of rat prostatic vas deferens (alpha1A receptor); assay type: functional
T2 sequence (whole entry): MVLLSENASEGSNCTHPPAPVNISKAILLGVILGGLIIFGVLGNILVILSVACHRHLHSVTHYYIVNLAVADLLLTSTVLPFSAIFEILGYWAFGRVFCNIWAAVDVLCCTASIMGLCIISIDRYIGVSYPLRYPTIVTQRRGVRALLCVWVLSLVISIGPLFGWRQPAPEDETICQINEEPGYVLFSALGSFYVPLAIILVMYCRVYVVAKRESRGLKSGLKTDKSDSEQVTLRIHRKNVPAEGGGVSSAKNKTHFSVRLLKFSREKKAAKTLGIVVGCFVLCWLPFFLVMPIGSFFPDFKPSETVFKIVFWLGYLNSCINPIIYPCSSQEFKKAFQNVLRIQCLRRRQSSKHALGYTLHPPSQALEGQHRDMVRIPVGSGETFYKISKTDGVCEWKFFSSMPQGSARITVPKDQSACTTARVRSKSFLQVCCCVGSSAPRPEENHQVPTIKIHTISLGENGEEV
Method in brief: (§2)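 Rat prostatic vas deferens portion equilibrated 60 min, washed every 15 min, primed twice with 10 µM noradrenaline, re-equilibrated 60 min; control noradrenaline concentration-response curve, then antagonist 30 min before repeat curve.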

[4] = Selectivity given as ratio of pKb value against Alpha-1D receptor to pKb value against Alpha-1B receptor in rat; assay type: functional
[5] = target: Alpha adrenergic receptor 1A and 1B (Rattus norvegicus) (UniProt P15823+P43140); assay: Selectivity given as ratio of pKb value against alpha1A receptor to pKb value against alpha-1B receptor in rat; assay type: functional
[6] = target: T3, Alpha-1B adrenergic receptor (Rattus norvegicus) (UniProt P15823); assay: Inhibition of (-)-phenylephrine-induced contraction of rat spleen (Alpha-1B adrenergic receptor ); assay type: functional, tissue-based
T3 sequence (whole entry): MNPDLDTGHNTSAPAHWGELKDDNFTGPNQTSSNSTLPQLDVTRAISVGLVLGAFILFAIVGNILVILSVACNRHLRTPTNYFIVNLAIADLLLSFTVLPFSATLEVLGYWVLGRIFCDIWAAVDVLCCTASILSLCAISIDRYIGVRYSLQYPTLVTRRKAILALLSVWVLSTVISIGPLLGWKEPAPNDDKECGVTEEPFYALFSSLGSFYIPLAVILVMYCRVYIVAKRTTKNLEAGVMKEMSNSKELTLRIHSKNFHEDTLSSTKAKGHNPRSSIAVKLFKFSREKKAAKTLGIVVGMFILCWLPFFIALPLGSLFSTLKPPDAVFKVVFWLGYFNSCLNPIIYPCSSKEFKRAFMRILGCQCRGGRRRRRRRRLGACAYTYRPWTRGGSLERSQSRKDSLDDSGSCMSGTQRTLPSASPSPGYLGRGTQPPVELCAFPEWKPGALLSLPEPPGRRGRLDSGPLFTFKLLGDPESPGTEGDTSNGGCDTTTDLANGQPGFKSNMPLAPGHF
Method in brief: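 Rat spleen strips in buffer containing 4 µM propranolol to block β-adrenoceptors, 1 g resting tension, 2 h equilibration. Isometric cumulative phenylephrine curves at 30 min intervals; first discarded, second control.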

[7] = target: T4, Alpha-1D adrenergic receptor (Rattus norvegicus, UniProt P23944); assay: Antagonistic activity against (-)-noradrenaline-induced contraction of rat thoracic aorta (Alpha-1D adrenergic receptor); assay type: functional, tissue-based; conditions: read-out: pA2 (converted); method in brief: as §1
T4 sequence (P23944 whole entry): T1 sequence (whole entry)

[8] = target: T5, Alpha-1A adrenergic receptor (Rattus norvegicus, UniProt P43140); assay: Antagonistic activity against (-)-noradrenaline-induced contraction of rat prostatic vas deferens (Alpha-1A adrenergic receptor ); assay type: functional, tissue-based; conditions: read-out: pA2 (converted)
T5 sequence (P43140 whole entry): T2 sequence (whole entry)
Method in brief: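 Rat prostatic vas deferens segments equilibrated 60 min, washed every 15 min, primed twice with 10 µM noradrenaline, then re-equilibrated 60 min. Basal noradrenaline concentration-response curve, then repeat after 30 min antagonist equilibration.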

[9] = target: T2, Alpha-1A adrenergic receptor (Rattus norvegicus); assay: Antagonistic activity against (-)-noradrenaline-induced contraction of rat prostatic vas deferens (Alpha-1A adrenergic receptor); assay type: functional, tissue-based; method in brief: as §2

SMILES: COc1cccc(OC)c1OCCNCC1CO[C@H](c2cccc3ccccc23)O1.O=C(O)C(=O)O (some centres undefined)
pKb [1]: 7.32
Selectivity [2]: > 209
pKb [3]: < 5
Selectivity [4]: 9
Selectivity [5]: < 0.04
pKb [6]: 6.38

SMILES: COc1cccc(OC)c1OCCNCC1CO[C@@H](c2cccc3ccccc23)O1.O=C(O)C(=O)O (some centres undefined)
pKb [1]: 7.07
Selectivity [2]: 24
pKb [3]: 5.69
Selectivity [4]: 5
Selectivity [5]: 0.2
pKb [6]: 6.38

SMILES: O=C(O)C(=O)O.c1ccc(OCCNCC2COC3(CCCCC3)O2)cc1 (centres undefined)
pKb [1]: 6.54
Selectivity [2]: 19
pKb [3]: 5.27
Selectivity [4]: 2
Selectivity [5]: 0.1
pKb [6]: 6.2

SMILES: COc1cccc(OC)c1OCCNCC1CO[C@](C)(c2ccccc2)O1.O=C(O)C(=O)O (some centres undefined)
Kb [7]: 129 nM
Selectivity [2]: 12
pKb [3]: 5.8
Selectivity [4]: 21
Selectivity [5]: 2
pKb [6]: 5.56

SMILES: COc1cccc(OC)c1OCCNCC1COC(c2ccccc2)(c2ccccc2)O1.O=C(O)C(=O)O (centres undefined)
Kb [7]: 117 nM
Selectivity [2]: 16
pKb [3]: 5.73
Selectivity [4]: 11
Selectivity [5]: 0.7
pKb [6]: 5.89

SMILES: O=C(O)C(=O)O.c1ccc(OCCNCC2CO[C@@H](c3ccccc3)O2)cc1 (some centres undefined)
pKb [1]: 6.94
Selectivity [2]: 9
pKb [3]: 6.01
Selectivity [4]: 4
Selectivity [5]: 0.4
pKb [6]: 6.4

SMILES: COc1cccc(OC)c1OCCNCC1CO[C@@](C)(c2ccccc2)O1.O=C(O)C(=O)O (some centres undefined)
pKb [1]: 6.69
Selectivity [2]: 11
pKb [3]: 5.74
Selectivity [4]: 7
Selectivity [5]: 0.6
pKb [6]: 5.93

pKb [1]: 8.4
pKb [6]: 7.48
SMILES: COc1ccccc1N1CCN(CCN2C(=O)CC3(CCCC3)CC2=O)CC1

Kb [7]: 2.51 nM
Kb [8]: 0.437 nM
SMILES: COc1cccc(OC)c1OCCNCC1COc2ccccc2O1 (centres undefined)

SMILES: O=C(O)C(=O)O.c1ccc(OCCNCC2CO[C@H](c3ccccc3)O2)cc1 (some centres undefined)
pKb [1]: 7.09
Selectivity [2]: 45
pKb [3]: 5.44
Selectivity [4]: 6
Selectivity [5]: 0.1
pKb [6]: 6.3

SMILES: COc1cccc(OC)c1OCCNCC1CO[C@@H](c2ccccc2)O1.O=C(O)C(=O)O (some centres undefined)
pKb [1]: 6.18
Selectivity [2]: 0.7
pKb [3]: 6.31
Selectivity [4]: 1
Selectivity [5]: 1
pKb [6]: 6.19

SMILES: COc1cccc(OC)c1OCCNCC1COC(c2ccc3ccccc3c2)O1.O=C(O)C(=O)O (centres undefined)
pKb [1]: 6.65
Selectivity [2]: 7
pKb [3]: 5.79
Selectivity [4]: 33
Selectivity [5]: 5
pKb [6]: 5.12

SMILES: COc1cccc(OC)c1OCCNCC1CO[C@@H](Cc2ccccc2)O1.O=C(O)C(=O)O (some centres undefined)
pKb [1]: 6
Selectivity [2]: 0.2
pKb [3]: 6.82
Selectivity [4]: 5
Selectivity [5]: 23
pKb [6]: 5.45

SMILES: COc1cccc(OC)c1OCCNCC1CO[C@@H](C(c2ccccc2)c2ccccc2)O1.O=C(O)C(=O)O (some centres undefined)
pKb [1]: 6.88
Selectivity [2]: 1
pKb [3]: 6.77
Selectivity [4]: 28
Selectivity [5]: 21
pKb [6]: 5.44

SMILES: COc1cccc(OC)c1OCCNCC1CO[C@H](c2ccccc2)O1.O=C(O)C(=O)O (some centres undefined)
pKb [1]: 6.44
Selectivity [2]: 0.7
pKb [9]: 6.61
Selectivity [4]: 6
Selectivity [5]: 8
pKb [6]: 5.7

SMILES: COc1cccc(OC)c1OCCNCC1CO[C@H](Cc2ccccc2)O1.O=C(O)C(=O)O (some centres undefined)
pKb [1]: 5.13
Selectivity [2]: 0.6
pKb [3]: 5.36
Selectivity [4]: 0.2
Selectivity [5]: 0.4
pKb [6]: 5.77

SMILES: COc1cccc(OC)c1OCCNCC1CO[C@H](C(c2ccccc2)c2ccccc2)O1.O=C(O)C(=O)O (some centres undefined)
pKb [1]: 7.15
Selectivity [2]: 36
pKb [3]: 5.6
Selectivity [4]: 44
Selectivity [5]: 12
pKb [6]: 5.51
